Active and inactive are the calls of the source. The calls are words filed in the database; no cut-off is given here.
Tests used:
[1] = Agonist activity at human alpha7 nAChR/mouse 5HT3 chimeric receptor expressed in SH-EP1 cells assessed as increase in intracellular calcium level relative to 100 uM nicotine; type: functional
Procedure, shortened: (§1)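 α7-5HT3 chimera stably in SH-EP1 cells grown to confluence; loaded with Calcium Green 1 AM (2 μM final) 60 min at 37 °C. Compound added directly; calcium rise read by FLIPR (excitation 488 nm, emission >525 nm).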

Rattus norvegicus [2] = assay: Cognitive enhancement in Sprague-Dawley rat assessed as improvement of scopolamine-impaired performance at 0.32 mg/kg, sc administered 30 mins before scopolamine challenge by novel object recognition assay; type: functional, organism-based; parameters: dose 0.32 mg/kg
Procedure, shortened: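 Rats habituated to the arena 3 min on day 1. Next day, 10-15 per group dosed sc with vehicle or compound, then 30 min later vehicle or (-)-scopolamine 0.2 mg/kg sc. After 30 min more, two identical objects shown 3 min; 2.5 h later one novel and one familiar object for 3 min. Exploration time per object, mean ± SEM.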

[3] = Agonist activity at human alpha7 nAChR/mouse 5HT3 chimeric receptor expressed in SH-EP1 cells assessed as increase in intracellular calcium level; type: functional, cell-based; procedure, shortened: as §1
CHO = assay: Toxicity in CHO cells assessed as induction of DNA fragments by in vitro micronucleus assay; type: cell-based, Cricetulus griseus; details: chinese hamster
[4] = biological target: Neuronal acetylcholine receptor; alpha3/beta4 (Homo sapiens, UniProt P30926+P32297); assay: Displacement of [3H]epibatidine from alpha3beta4 nAChR expressed in IMR32 cells; type: cell-based, IMR-32
Procedure, shortened: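 Alpha3β4 binding in IMR32 cells with [3H]epibatidine radioligand. Six-point concentration-response curve run in triplicate and averaged.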

[5] = Aqueous solubility of the compound; type: physicochemical; details: buffer
[6] = Half life in human liver microsomes; type: ADME, Microsome
Procedure, shortened: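 Stability in human liver microsomes.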

[7] = Permeability from apical to basolateral side in dog MDCK cells at 2 uM; type: ADME, cell-based, Canis lupus familiaris; details: read-out: permeability
Procedure, shortened: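 MS quantification of apical-to-basolateral transfer of compound at 2 μM across contiguous MDCK cell monolayers.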

Plasma = assay: Fraction unbound in rat plasma; type: ADME, cell-free
[8] = Ratio of drug level in brain to plasma of rat at 1 mg/kg, sc after 40 mins; details: brain and plasma
[9] = biological target: T1, Muscarinic acetylcholine receptor M1 (Homo sapiens, UniProt P11229); assay: Inhibition of muscarinic M1 receptor
T1 sequence (P11229 whole entry): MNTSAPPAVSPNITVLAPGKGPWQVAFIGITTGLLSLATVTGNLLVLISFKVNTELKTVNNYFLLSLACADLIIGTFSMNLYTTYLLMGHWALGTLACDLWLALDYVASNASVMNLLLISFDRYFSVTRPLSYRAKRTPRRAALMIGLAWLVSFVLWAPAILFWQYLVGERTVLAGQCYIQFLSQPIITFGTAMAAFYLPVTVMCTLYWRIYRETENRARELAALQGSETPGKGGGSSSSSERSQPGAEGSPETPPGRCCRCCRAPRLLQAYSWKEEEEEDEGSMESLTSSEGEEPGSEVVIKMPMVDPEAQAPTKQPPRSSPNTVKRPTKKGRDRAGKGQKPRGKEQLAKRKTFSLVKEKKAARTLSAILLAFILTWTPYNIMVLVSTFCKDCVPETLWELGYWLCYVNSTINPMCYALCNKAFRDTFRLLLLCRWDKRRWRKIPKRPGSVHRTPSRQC

[10] = biological target: Muscarinic acetylcholine receptor M3 (Homo sapiens, UniProt P20309); assay: Inhibition of muscarinic M3 receptor
[11] = biological target: T2, Muscarinic acetylcholine receptor M5 (Homo sapiens, UniProt P08912); assay: Inhibition of muscarinic M5 receptor
T2 sequence (P08912 whole entry): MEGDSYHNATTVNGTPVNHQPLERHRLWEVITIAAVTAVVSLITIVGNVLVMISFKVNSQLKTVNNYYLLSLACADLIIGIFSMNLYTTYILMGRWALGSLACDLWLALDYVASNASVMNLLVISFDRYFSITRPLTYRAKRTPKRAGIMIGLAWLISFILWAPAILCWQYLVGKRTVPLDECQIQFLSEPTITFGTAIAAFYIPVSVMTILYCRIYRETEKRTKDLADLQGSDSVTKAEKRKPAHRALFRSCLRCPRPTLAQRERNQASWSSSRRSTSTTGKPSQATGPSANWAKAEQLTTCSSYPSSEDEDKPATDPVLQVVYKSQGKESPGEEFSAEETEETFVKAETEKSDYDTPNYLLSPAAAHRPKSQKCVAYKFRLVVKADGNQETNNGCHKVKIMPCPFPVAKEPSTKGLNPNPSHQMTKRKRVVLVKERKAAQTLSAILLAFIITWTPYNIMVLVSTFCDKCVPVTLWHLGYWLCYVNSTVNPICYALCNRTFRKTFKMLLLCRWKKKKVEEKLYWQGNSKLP

Rattus norvegicus [12] = assay: Cognitive enhancement in Sprague-Dawley rat assessed as reversal of amphetamine-induced auditory sensory gating deficit at 0.3 mg/kg, sc; type: functional, organism-based; parameters: dose 0.3 mg/kg
Procedure, shortened: (§2)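 Male Sprague-Dawley rats (250-300 g) under chloral hydrate (400 mg/kg ip), femoral vein cannulated. CA3 hippocampal field potential recorded; auditory-evoked responses averaged over 50 stimulus pairs at 10 s interstimulus interval. Gating disrupted by d-amphetamine 1 mg/kg iv; compound sc. Read-out is reversal of the amphetamine deficit; PBS vehicle; two-tailed paired t-test.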

Rattus norvegicus [13] = assay: Cognitive enhancement in Sprague-Dawley rat assessed as reversal of amphetamine-induced auditory sensory gating deficit at 1 mg/kg, sc; type: functional, organism-based; parameters: dose 1 mg/kg; procedure, shortened: as §2
Rattus norvegicus [14] = assay: Cognitive enhancement in Sprague-Dawley rat assessed as reversal of amphetamine-induced auditory sensory gating deficit at 0.1 mg/kg, sc; type: functional, organism-based; parameters: dose 0.1 mg/kg; procedure, shortened: as §2
Rattus norvegicus [15] = assay: Cognitive enhancement in sc dosed Sprague-Dawley rat assessed as reversal of amphetamine-induced auditory sensory gating deficits; type: functional; details: read-out: MED; procedure, shortened: as §2
Rattus norvegicus [16] = assay: Cognitive enhancement in Sprague-Dawley rat assessed as augmentation of amphetamine-induced hippocampal theta oscillation at 1 mg/kg, sc; type: functional, organism-based; parameters: dose 1 mg/kg; details: Hippocampus

Neuronal acetylcholine receptor; alpha3/beta4, sequence (P30926 whole entry): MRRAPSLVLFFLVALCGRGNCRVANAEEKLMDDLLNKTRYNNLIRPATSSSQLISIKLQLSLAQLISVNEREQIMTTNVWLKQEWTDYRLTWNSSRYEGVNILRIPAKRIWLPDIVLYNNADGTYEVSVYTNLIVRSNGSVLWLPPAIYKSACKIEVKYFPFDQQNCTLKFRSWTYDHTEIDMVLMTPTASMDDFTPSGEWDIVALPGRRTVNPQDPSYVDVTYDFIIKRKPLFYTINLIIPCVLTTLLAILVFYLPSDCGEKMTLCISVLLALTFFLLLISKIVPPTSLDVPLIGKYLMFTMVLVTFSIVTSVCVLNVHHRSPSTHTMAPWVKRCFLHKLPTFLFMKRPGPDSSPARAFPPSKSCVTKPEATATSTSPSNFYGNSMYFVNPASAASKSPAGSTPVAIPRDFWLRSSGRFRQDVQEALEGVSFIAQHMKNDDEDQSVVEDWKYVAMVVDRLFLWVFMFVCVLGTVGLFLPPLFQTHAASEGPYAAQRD
Neuronal acetylcholine receptor; alpha3/beta4, sequence (P32297 whole entry): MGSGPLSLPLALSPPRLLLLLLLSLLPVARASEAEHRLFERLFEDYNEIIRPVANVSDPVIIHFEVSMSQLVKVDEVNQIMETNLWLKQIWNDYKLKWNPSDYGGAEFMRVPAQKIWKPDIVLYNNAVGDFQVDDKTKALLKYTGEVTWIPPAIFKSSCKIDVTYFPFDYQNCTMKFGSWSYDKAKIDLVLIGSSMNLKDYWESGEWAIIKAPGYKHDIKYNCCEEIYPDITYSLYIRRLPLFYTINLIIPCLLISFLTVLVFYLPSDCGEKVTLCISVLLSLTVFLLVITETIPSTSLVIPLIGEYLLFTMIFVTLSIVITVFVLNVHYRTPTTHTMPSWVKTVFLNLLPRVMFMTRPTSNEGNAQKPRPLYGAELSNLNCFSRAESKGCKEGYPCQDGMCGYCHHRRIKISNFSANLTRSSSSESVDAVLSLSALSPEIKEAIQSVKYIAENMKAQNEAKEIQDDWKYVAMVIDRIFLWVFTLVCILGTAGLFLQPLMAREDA
Muscarinic acetylcholine receptor M3, sequence (P20309 whole entry): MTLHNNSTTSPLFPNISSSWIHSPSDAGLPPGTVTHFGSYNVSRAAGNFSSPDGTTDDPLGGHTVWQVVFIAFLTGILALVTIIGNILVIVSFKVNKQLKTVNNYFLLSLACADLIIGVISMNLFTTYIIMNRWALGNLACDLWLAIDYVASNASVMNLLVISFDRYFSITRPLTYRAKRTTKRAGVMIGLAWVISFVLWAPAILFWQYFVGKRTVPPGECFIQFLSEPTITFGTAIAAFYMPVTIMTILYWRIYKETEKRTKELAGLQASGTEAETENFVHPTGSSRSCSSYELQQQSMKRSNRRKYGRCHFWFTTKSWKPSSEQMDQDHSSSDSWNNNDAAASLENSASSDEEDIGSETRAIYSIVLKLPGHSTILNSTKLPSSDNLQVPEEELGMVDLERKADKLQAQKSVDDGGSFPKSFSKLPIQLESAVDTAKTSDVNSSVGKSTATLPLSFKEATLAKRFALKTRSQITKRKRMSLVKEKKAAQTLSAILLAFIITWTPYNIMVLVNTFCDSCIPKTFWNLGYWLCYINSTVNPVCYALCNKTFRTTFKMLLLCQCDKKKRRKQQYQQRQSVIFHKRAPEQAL

With Cc1ccc2oc(N3CCN4CCC3CC4)nc2n1 the Efficacy [1] was 46%, the Activity (Rattus norvegicus [2]) was “Active” and the EC50 [3] was 0.244 µM. For the same molecule, the Activity (CHO) was “Non-toxic”, the Ki [4] was 5.37 µM and the solubility [5] was > 2.4 mg/mL. For the same molecule, the half-life [6] was > 2 h, the Papp A→B at 2 µM [7] was 180 nm/s and the Fu (Plasma) was 0.78%. For the same molecule, the Kp at 40 min [8] was 1.5, the Ki [9] was 14 µM and the Ki [10] was 8.3 µM. The Ki [11] was 5.2 µM, the Activity (Rattus norvegicus [12]) was “Active” and the Activity (Rattus norvegicus [13]) was “Active”. The Activity (Rattus norvegicus [14]) was “Active”, the minimal effective dose (Rattus norvegicus [15]) was 0.3 mg/kg and the Activity (Rattus norvegicus [16]) was “Active”.

From ChEMBL document CHEMBL1159071, “Discovery of 4-(5-methyloxazolo[4,5-b]pyridin-2-yl)-1,4-diazabicyclo[3.2.2]nonane (CP-810,123), a novel alpha 7 nicotinic acetylcholine receptor agonist for the treatment of cognitive disorders in schizophrenia: synthesis, SAR development, and in vivo efficacy in cognition models” (J Med Chem, 2010)
